Data reported in ChEMBL document CHEMBL1765022, “Synthesis and biological evaluation of tetracyclic thienopyridones as antibacterial and antitumor agents” (Bioorg Med Chem, 2011).
In brackets after ≈: the same amount, converted by molar mass.

What was measured:
[1] = system: Bacillus cereus; assay: Antimicrobial activity against Bacillus cereus ATCC 11778 by broth dilution method; type: functional
Procedure, shortened: (§1)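 Twofold serial broth dilution in Mueller Hinton Broth. […] Growth (drug-free), DMSO solvent and organism-free sterility tubes were included. Three replicates per organism, at least three independent experiments.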

[2] = system: Priestia megaterium; assay: Antimicrobial activity against Bacillus megaterium ATCC 19213 by broth dilution method; type: functional; procedure, shortened: as §1
[3] = system: Bacillus subtilis; assay: Antimicrobial activity against Bacillus subtilis ATCC 6633 by broth dilution method; type: functional; procedure, shortened: as §1
[4] = Antimicrobial activity against Bacillus thuringiensis var.kurstaki BGSC 4D1 by broth dilution method; type: functional, Bacillus thuringiensis serovar kurstaki; procedure, shortened: as §1
[5] = system: Staphylococcus aureus; assay: Antimicrobial activity against Staphylococcus aureus ATCC 6538 by broth dilution method; type: functional; procedure, shortened: as §1
[6] = system: Staphylococcus aureus; assay: Antimicrobial activity against quinilone-pencillin-resistant Staphylococcus aureus isolate SAR 72 by broth dilution method; type: functional
Procedure, shortened: (§2)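 Twofold serial broth dilution in Mueller Hinton Broth. […] Drug-free tubes, DMSO-only tubes and organism-free tubes served as growth, solvent and sterility controls. Three replicates per organism, at least three independent experiments.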

[7] = system: Staphylococcus aureus; assay: Antimicrobial activity against quinilone-pencillin-resistant Staphylococcus aureus isolate SAR 4790 by broth dilution method; type: functional; procedure, shortened: as §2
[8] = system: Staphylococcus epidermidis; assay: Antimicrobial activity against Staphylococcus epidermidis ATCC 12228 by broth dilution method; type: functional; procedure, shortened: as §1
[9] = system: Staphylococcus epidermidis; assay: Antimicrobial activity against quinilone-pencillin-resistant Staphylococcus epidermidis clinical isolate by broth dilution method; type: functional
[10] = system: Acinetobacter baumannii; assay: Antimicrobial activity against Acinetobacter baumannii ATCC 19606 by broth dilution method; type: functional; procedure, shortened: as §1
[11] = system: Escherichia coli; assay: Antimicrobial activity against Escherichia coli ATCC 8739 by broth dilution method; type: functional; procedure, shortened: as §1
[12] = system: Haemophilus influenzae; assay: Antimicrobial activity against Haemophilus influenzae ATCC 19418 by broth dilution method; type: functional
Procedure, shortened: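 H. influenzae was grown in Haemophilus Test Medium using twofold serial broth dilution. […] Drug-free, DMSO-only and organism-free control tubes were included. Triplicates, with at least three independent experiments.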

[13] = system: Pseudomonas aeruginosa; assay: Antimicrobial activity against Pseudomonas aeruginosa ATCC 9027 by broth dilution method; type: functional; procedure, shortened: as §1
[14] = system: Saccharomyces cerevisiae; assay: Antimicrobial activity against Saccharomyces cerevisiae ATCC 9763 by broth dilution method; type: functional
Procedure, shortened: (§3)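 Fungi were tested by twofold serial broth dilution in Sabouraud Dextrose Broth. Inoculum was 1x10³ CFU/mL, with 48 h at 30 °C before MIC determination. Growth, DMSO solvent and sterility controls were included. Three replicates per organism, at least three independent experiments.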

[15] = system: Candida tropicalis; assay: Antimicrobial activity against Candida tropicalis ATCC 1369 by broth dilution method; type: functional; procedure, shortened: as §3
[16] = system: Aspergillus niger; assay: Antimicrobial activity against Aspergillus niger ATCC 6275 by broth dilution method; type: functional; procedure, shortened: as §3
[17] = system: MCF7; assay: Antitumor activity against human MCF7 cells after 72 hrs by MTT assay; type: functional, cell-based; conditions: MCF7, 72 h
Procedure, shortened: (§4)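 Cells were kept at 37 °C in 5% CO₂, in medium with 2 mM glutamine and 10% FBS; HuDe fibroblasts were grown in DMEM. Compounds were freshly dissolved in DMSO (final ≤0.1% v/v; controls received equal solvent) and applied at 0.1–20 µM for 72 h. Viability was read by MTT. IC₅₀ was extrapolated from Hill-fitted dose–response curves, from at least three independent experiments.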

[18] = system: A549; assay: Antitumor activity against human A549 cells after 72 hrs by MTT assay; type: functional, cell-based; conditions: A549, 72 h; procedure, shortened: as §4
[19] = system: NHDF; assay: Antitumor activity against human NHDF cells after 72 hrs by MTT assay; type: functional, cell-based; procedure, shortened: as §4
[20] = system: Acinetobacter baumannii; assay: Antimicrobial activity against quinilone-pencillin-resistant Acinetobacter baumannii clinical isolate by broth dilution method; type: functional
[21] = Inhibition of Escherichia coli DNA gyrase assessed as reduction of DNA supercoiling activity using pBR322 DNA substrate after 30 mins by electrophoresis
[22] = Inhibition of Escherichia coli topoisomerase 4 assessed as decatenation of kDNA after 30 mins by electrophoresis
Procedure, shortened: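 E. coli topoisomerase IV decatenation of kinetoplast DNA was run in 40 mM HEPES-KOH pH 7.6 with 100 mM potassium glutamate, at varying compound amounts. Products were separated by agarose electrophoresis and quantified by gel documentation. IC₅₀ (µg/mL) is the concentration halving decatenation relative to drug-free enzyme control.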

[23] = system: Escherichia coli; assay: Antimicrobial activity against quinilone-pencillin-resistant Escherichia coli clinical isolate by broth dilution method; type: functional

SMILES: COc1c(C)cc2c([nH]c3c2sc2c3c(=O)c(C(=O)O)cn2C2CC2)c1C
- MIC [1]: 3 µg/mL (≈ 7.84 µM)
- MIC [2]: 3000 ng/mL (≈ 7.84 µM)
- MIC [3]: 3000 ng/mL (≈ 7.84 µM)
- MIC [4]: 1.5 µg/mL (≈ 3.92 µM)
- MIC [5]: 6 µg/mL (≈ 15.7 µM)
- MIC [6]: 3 µg/mL (≈ 7.84 µM)
- MIC [7]: > 100 µg/mL
- MIC [8]: 3 µg/mL (≈ 7.84 µM)
- MIC [9]: 3 µg/mL (≈ 7.84 µM)
- MIC [10]: > 100 µg/mL
- MIC [11]: > 100 µg/mL
- MIC [12]: 6 µg/mL (≈ 15.7 µM)
- MIC [13]: > 100 µg/mL
- MIC [14]: > 100 µg/mL
- MIC [15]: > 100 µg/mL
- MIC [16]: > 100 µg/mL
- IC50 [17]: 2.5 µM
- IC50 [18]: 4.7 µM
- IC50 [19]: > 10 µM

SMILES: COc1ccc2c(c1)[nH]c1c2sc2c1c(=O)c(C(=O)O)cn2C1CC1
- MIC [1]: 0.03 µg/mL (≈ 0.0847 µM)
- MIC [2]: 0.03 ng/mL (≈ 8.47e-05 µM)
- MIC [3]: 0.3 ng/mL (≈ 0.000847 µM)
- MIC [4]: 0.007 µg/mL (≈ 0.0198 µM)
- MIC [5]: 0.015 µg/mL (≈ 0.0423 µM)
- MIC [6]: 1.5 µg/mL (≈ 4.23 µM)
- MIC [7]: > 100 µg/mL
- MIC [8]: 0.15 µg/mL (≈ 0.423 µM)
- MIC [9]: 6 µg/mL (≈ 16.9 µM)
- MIC [10]: 3 µg/mL (≈ 8.47 µM)
- MIC [20]: > 100 µg/mL
- MIC [11]: > 100 µg/mL
- MIC [12]: 0.15 µg/mL (≈ 0.423 µM)
- MIC [13]: > 100 µg/mL
- MIC [14]: > 100 µg/mL
- MIC [15]: > 100 µg/mL
- MIC [16]: > 100 µg/mL
- IC50 [21]: 1.1 µg/mL (≈ 3.1 µM)
- IC50 [22]: > 24 µg/mL
- IC50 [17]: 1.6 µM
- IC50 [18]: 2.6 µM
- IC50 [19]: > 10 µM

SMILES: O=C(O)c1cn(C2CC2)c2sc3c4ccccc4[nH]c3c2c1=O
- MIC [1]: 0.007 µg/mL (≈ 0.0216 µM)
- MIC [2]: 0.015 ng/mL (≈ 4.62e-05 µM)
- MIC [3]: 0.015 ng/mL (≈ 4.62e-05 µM)
- MIC [4]: 0.007 µg/mL (≈ 0.0216 µM)
- MIC [5]: 0.003 µg/mL (≈ 0.00925 µM)
- MIC [6]: 0.7 µg/mL (≈ 2.16 µM)
- MIC [7]: > 100 µg/mL
- MIC [8]: 0.03 µg/mL (≈ 0.0925 µM)
- MIC [9]: 3 µg/mL (≈ 9.25 µM)
- MIC [10]: 0.07 µg/mL (≈ 0.216 µM)
- MIC [20]: > 100 µg/mL
- MIC [11]: 25 µg/mL (≈ 77.1 µM)
- MIC [23]: > 100 µg/mL
- MIC [12]: 0.03 µg/mL (≈ 0.0925 µM)
- MIC [13]: > 100 µg/mL
- MIC [14]: > 100 µg/mL
- MIC [15]: > 100 µg/mL
- MIC [16]: > 100 µg/mL
- IC50 [21]: 1 µg/mL (≈ 3.08 µM)
- IC50 [22]: > 24 µg/mL
- IC50 [17]: 5.2 µM
- IC50 [18]: 10 µM
- IC50 [19]: > 10 µM

SMILES: C[C@H]1COc2c(N3CCN(C)CC3)c(F)cc3c(=O)c(C(=O)O)cn1c23.C[C@H]1COc2c(N3CCN(C)CC3)c(F)cc3c(=O)c(C(=O)O)cn1c23.O [LEVOFLOXACIN]
- MIC [1]: 0.15 µg/mL
- MIC [2]: 30 ng/mL
- MIC [3]: 30 ng/mL
- MIC [4]: 0.07 µg/mL
- MIC [5]: 0.07 µg/mL
- MIC [6]: 25 µg/mL
- MIC [7]: 100 µg/mL
- MIC [8]: 0.15 µg/mL
- MIC [9]: > 100 µg/mL
- MIC [10]: 0.15 µg/mL
- MIC [20]: > 100 µg/mL
- MIC [23]: 25 µg/mL
- MIC [12]: 0.15 µg/mL
- MIC [13]: 0.3 µg/mL
- MIC [14]: > 100 µg/mL
- MIC [15]: > 100 µg/mL
- MIC [16]: > 100 µg/mL

SMILES: Cc1ccc2c(c1)[nH]c1c2sc2c1c(=O)c(C(=O)O)cn2C1CC1
- MIC [1]: 0.3 µg/mL (≈ 0.887 µM)
- MIC [2]: 7 ng/mL (≈ 0.0207 µM)
- MIC [3]: 0.3 ng/mL (≈ 0.000887 µM)
- MIC [4]: 0.15 µg/mL (≈ 0.443 µM)
- MIC [5]: 0.07 µg/mL (≈ 0.207 µM)
- MIC [6]: 12 µg/mL (≈ 35.5 µM)
- MIC [7]: > 100 µg/mL
- MIC [8]: 0.3 µg/mL (≈ 0.887 µM)
- MIC [9]: 25 µg/mL (≈ 73.9 µM)
- MIC [10]: 0.7 µg/mL (≈ 2.07 µM)
- MIC [20]: > 100 µg/mL
- MIC [11]: > 100 µg/mL
- MIC [12]: 1.5 µg/mL (≈ 4.43 µM)
- MIC [13]: > 100 µg/mL
- MIC [14]: > 100 µg/mL
- MIC [15]: > 100 µg/mL
- MIC [16]: > 100 µg/mL
- IC50 [17]: 2.8 µM
- IC50 [18]: 6.9 µM
- IC50 [19]: > 10 µM

SMILES: O=C(O)c1cn(C2CC2)c2sc3c4ccc(F)cc4[nH]c3c2c1=O
- MIC [1]: 0.007 µg/mL (≈ 0.0204 µM)
- MIC [2]: 0.015 ng/mL (≈ 4.38e-05 µM)
- MIC [3]: 0.015 ng/mL (≈ 4.38e-05 µM)
- MIC [4]: 0.003 µg/mL (≈ 0.00876 µM)
- MIC [5]: 0.003 µg/mL (≈ 0.00876 µM)
- MIC [6]: 0.7 µg/mL (≈ 2.04 µM)
- MIC [7]: > 100 µg/mL
- MIC [8]: 0.03 µg/mL (≈ 0.0876 µM)
- MIC [9]: 1.5 µg/mL (≈ 4.38 µM)
- MIC [10]: 0.15 µg/mL (≈ 0.438 µM)
- MIC [20]: > 100 µg/mL
- MIC [11]: 50 µg/mL (≈ 146 µM)
- MIC [23]: > 100 µg/mL
- MIC [12]: 0.15 µg/mL (≈ 0.438 µM)
- MIC [13]: > 100 µg/mL
- MIC [14]: 12 µg/mL (≈ 35.1 µM)
- MIC [15]: > 100 µg/mL
- MIC [16]: > 100 µg/mL
- IC50 [17]: 1.9 µM
- IC50 [18]: 2.7 µM
- IC50 [19]: > 10 µM
